Several values for one entry are separate records, joined by “and”; a condition that tells them apart may be missing. Identical values can stand only once.
Columns and labels:
[1] = biological target: Rpn11 (Homo sapiens, UniProt O00487); assay: In vitro Rpn11 activity assay; format: biochemical
[2] = biological target: T1, AMSH (Homo sapiens, UniProt O95630); assay: In vitro AMSH activity assay; format: biochemical
T1 sequence (O95630 1-424): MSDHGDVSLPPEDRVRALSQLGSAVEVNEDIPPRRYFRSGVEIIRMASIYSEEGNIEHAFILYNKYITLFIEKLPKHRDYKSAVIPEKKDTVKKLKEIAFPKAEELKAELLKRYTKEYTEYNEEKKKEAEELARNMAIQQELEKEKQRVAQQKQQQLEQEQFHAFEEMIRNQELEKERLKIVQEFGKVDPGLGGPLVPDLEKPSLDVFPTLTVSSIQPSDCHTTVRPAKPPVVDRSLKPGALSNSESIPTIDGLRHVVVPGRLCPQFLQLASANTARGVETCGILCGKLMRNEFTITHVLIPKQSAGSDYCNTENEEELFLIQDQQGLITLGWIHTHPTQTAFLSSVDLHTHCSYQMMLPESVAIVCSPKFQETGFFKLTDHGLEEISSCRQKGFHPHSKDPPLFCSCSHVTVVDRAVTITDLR

[3] = biological target: BRCC36 (Homo sapiens, UniProt P46736); assay: In vitro BRCC36 activity assay; format: biochemical
[4] = biological target: T2, USP25 (Homo sapiens, UniProt Q9UHP3); assay: In vitro DUB activity assay, USP25; format: biochemical; details: 50 μM THL
T2 sequence (Q9UHP3 1-1055): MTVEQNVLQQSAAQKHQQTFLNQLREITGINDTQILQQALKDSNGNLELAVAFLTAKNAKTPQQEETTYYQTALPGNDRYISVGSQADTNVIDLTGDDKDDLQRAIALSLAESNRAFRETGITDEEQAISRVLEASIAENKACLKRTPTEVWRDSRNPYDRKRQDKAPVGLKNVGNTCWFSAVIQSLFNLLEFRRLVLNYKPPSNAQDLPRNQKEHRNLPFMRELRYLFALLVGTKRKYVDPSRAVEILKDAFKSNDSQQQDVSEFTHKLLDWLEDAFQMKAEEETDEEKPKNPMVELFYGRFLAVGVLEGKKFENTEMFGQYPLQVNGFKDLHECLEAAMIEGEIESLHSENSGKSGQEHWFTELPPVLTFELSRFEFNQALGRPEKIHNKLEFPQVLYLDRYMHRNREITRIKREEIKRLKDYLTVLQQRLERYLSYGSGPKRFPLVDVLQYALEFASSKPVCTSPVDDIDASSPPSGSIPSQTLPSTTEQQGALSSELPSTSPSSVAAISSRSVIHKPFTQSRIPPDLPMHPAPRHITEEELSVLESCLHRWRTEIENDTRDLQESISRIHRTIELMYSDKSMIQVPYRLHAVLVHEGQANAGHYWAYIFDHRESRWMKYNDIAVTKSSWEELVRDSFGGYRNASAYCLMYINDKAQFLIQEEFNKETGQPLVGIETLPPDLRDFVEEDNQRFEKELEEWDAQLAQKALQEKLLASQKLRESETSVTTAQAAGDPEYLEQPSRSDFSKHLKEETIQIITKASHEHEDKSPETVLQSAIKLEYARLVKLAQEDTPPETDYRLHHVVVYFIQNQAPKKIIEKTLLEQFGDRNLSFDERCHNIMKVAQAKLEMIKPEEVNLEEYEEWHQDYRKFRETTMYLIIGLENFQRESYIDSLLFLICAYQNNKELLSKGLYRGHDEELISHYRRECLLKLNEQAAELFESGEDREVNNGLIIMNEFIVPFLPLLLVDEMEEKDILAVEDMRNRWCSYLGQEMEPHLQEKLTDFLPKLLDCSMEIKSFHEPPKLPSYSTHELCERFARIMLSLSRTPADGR
Outline: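 Human USP25 or USP5 expressed in E. coli and purified. Enzyme (4 nM) preincubated 30 min at 30°C in Hepes pH 7.3 buffer (KOAc, Mg(OAc)2, EGTA, 1 mM DTT, Tween 20, ovalbumin, protease inhibitors) with DMSO, 50 μM test compound or 50 μM PR619. Reaction started with 1 μM K48-linked tetra-ubiquitin, stopped after 10 or 30 min with SDS sample buffer plus DTT, and analysed by anti-Ub Western blot.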

[5] = biological target: 20S proteasome (Homo sapiens, UniProt P28072+P28074+Q99436); assay: 20S proteasome assay; format: biochemical
Outline: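 Purified 20S proteasome (1.4 nM) preincubated at 37°C in 25 mM Hepes pH 7.6, 0.5 mM EDTA, 0.03% SDS. Fluorogenic substrates Suc-LLVY-AMC, Suc-LY-AMC, Bz-VGR-AMC or Z-LLE-AMC added to 10 μM final. Hydrolytic activity read as rate of AMC release by fluorescence at 20 min intervals.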

[6] = biological target: RNA polymerase II (Saccharomyces cerevisiae, UniProt P04050+P08518); assay: In vitro run-off transcription using tailed templates, Pol II; format: biochemical, S.cerevisiae; details: affinity purified polymerase
[7] = biological target: RNA polymerase III (Saccharomyces cerevisiae, UniProt P04051+P22276); assay: In vitro run-off transcription using tailed templates, Pol III; format: biochemical, S.cerevisiae; details: affinity purified polymerase
[8] = tested on: N.crassa; assay: Accumulation of ubiquitylated proteins; format: cell-based, Neurospora crassa
[9] = tested on: HeLa cells; assay: Accumulation of ubiquitylated proteins; format: cell-based
[10] = tested on: HeLa cells; assay: HeLa cell adhesion measurement; format: cell-based
Outline: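 HeLa cells (DMEM, 10% FCS, penicillin/streptomycin) densely seeded at 200.000 per well. After 24 h, test compound or MG132 (DMSO) added at the indicated final concentrations from a dilution series to keep added volume constant. After 2 h, supernatant removed and detached cells counted in a Neubauer chamber. Alternatively, adhesion judged by microscopic morphology at 20×.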

[11] = tested on: HeLa cells; assay: Turnover of c-MYC in HeLa cells; format: cell-based; details: 10 μM THL
[12] = tested on: S.cerevisiae; assay: Transcript levels by qRT-PCR in S.cerevisiae; format: cell-based, Saccharomyces cerevisiae; details: 50 μM THL
[13] = tested on: N.crassa; assay: RNA sequencing; format: cell-based, Neurospora crassa
Outline: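 N. crassa treated with 50 μM test compound for 0, 40 and 120 min, then RNA sequenced. Read counts normalised to reads mapping to supercontig 8 (ribosomal loci). Genes in the lower quartile of mean reads discarded as not expressed.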

[14] = tested on: angiogenesis in mice; details: cited from earlier work
[15] = tested on: zebrafish embryos; details: cited from earlier work

BRCC36, sequence (P46736 whole entry): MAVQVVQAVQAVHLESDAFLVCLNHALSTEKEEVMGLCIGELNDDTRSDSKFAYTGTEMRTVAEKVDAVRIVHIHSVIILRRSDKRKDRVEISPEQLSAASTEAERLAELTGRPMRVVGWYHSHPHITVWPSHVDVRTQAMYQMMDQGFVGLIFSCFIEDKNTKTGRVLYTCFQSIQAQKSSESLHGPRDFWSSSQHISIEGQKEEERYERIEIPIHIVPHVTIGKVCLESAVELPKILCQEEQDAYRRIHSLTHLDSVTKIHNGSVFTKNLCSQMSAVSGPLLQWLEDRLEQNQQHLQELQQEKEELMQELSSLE
BRCC36, sequence (Q9NWV8 whole entry, further chain): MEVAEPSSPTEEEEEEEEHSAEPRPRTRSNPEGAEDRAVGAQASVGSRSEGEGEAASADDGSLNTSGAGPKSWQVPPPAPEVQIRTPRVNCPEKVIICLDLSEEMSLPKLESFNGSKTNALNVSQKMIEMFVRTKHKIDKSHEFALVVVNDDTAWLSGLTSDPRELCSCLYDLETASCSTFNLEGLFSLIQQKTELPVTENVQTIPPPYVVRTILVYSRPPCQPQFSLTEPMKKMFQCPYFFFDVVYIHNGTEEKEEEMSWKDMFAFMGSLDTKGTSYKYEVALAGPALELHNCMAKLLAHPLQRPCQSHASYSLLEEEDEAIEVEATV
BRCC36, sequence (Q9NXR7 whole entry, further chain): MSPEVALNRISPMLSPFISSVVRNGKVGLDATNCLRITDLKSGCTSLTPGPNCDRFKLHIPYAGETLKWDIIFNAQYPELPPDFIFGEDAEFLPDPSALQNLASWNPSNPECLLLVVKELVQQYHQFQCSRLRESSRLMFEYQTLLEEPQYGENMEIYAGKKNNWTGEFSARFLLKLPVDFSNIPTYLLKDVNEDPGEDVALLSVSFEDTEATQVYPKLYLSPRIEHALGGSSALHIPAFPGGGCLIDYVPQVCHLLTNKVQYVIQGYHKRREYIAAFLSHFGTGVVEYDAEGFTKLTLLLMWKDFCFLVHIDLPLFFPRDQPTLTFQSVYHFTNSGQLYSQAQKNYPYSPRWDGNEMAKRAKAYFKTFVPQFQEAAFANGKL

For `CC(=O)Nc1c2sscc-2n(C)c1=O` [THL, thiolutin], which “inhibition of Rpn11 in presence of excess Zn(cyclen)^2+” value ([1]; 1 mM DTT and 0,1 mM Zn(cyclen)^2+) is on record?
The value was “abrogated inhibition of Rpn11”.

What about the “inhibition of deubiquitylation of substrates by 19S, oxidized versus reduced THL” value ([1]; purified 26S, absence and presence of 1 mM DTT) of the same compound?
The value was “only reduced THL inhibited”.

And the “AMSH IC50 relative to that measured for Rpn11” value ([2]; AMSH IC50 higher than Rpn11 IC50)?
The value was roughly 8 fold.

What about the IC50 ([2]; IC50, inhibition of AMSH, absence of Zn(cyclen)^2+) of the same compound?
Its IC50 is 4 µM and 3.96 µM.

What about the “inhibition of AMSH in presence of Zn(cyclen)^2+” value ([2]; presence of Zn(cyclen)^2+) of the same compound?
Its value is “inhibition was reversible by Zn(cyclen)^2+”.

And the “de-ubiquitylation of substrate by BRISC (in words)” value [3]?
The value was “inhibited de-ubiquitylation of substrate by BRISC”.

And the “inhibition of cystein isopeptidase UPS25” value [4]?
The value was “did not inhibit”.

And the “trypsin-, chymotrypsin-, and caspase-like activities of the proteolytic core” value [5]?
The value was “did not inhibit”.

And the “inhibition of yeast RNA polymerase II, run-off transcription” value [6]?
Its value is “None of the three yeast polymerases were inhibited”.

What about the “inhibition of yeast RNA polymerase III, run-off transcription” value [7] of the same compound?
Its value is “None of the three yeast polymerases were inhibited”.

And the “accumulation of ubiquitylated proteins in N.crassa” value [8]?
Its value is “ubiquitylated proteins accumulated”.

And the “accumulation of ubiquitylated proteins in HeLa cells” value [9]?
The value was “ubiquitylated proteins accumulated”.

And the “adhesion / detachment of HeLa cells” value [10]?
Its value is “efficiently inhibited adhesion”.

And the “degradation of c-MYC” value [11]?
The value was “blocked degradation of c-MYC”.

What about the “levels of the S.cerevisiae transcripts dbp2 and not3” value [12] of the same compound?
Its value is “decreased in the presence of THL”.

What about the “global gene expression (RNAseq)” value ([13]; 50 μM THL for 40 or 120 min) of the same compound?
The value was “vast majority of genes were efficiently downregulated”.

What about the “number of up-regulated genes (RNAseq)” value ([13]; 50 μM THL, 0, 40, 120 min) of the same compound?
Its value is 267 genes.

What about the angiogenesis in mice [14] of the same compound?
The angiogenesis in mice was “inhibition of angiogenesis”.

And the “lethality of zebrafish embryos” value [15]?
Its value is “high lethality”.
